Data reported in ChEMBL document CHEMBL1138628, “Synthesis, in vitro and computational studies of protein tyrosine phosphatase 1B inhibition of a small library of 2-arylsulfonylaminobenzothiazoles with antihyperglycemic activity” (Bioorg Med Chem, 2009).
Activity calls are given as the source filed them. The calls are words filed in the database; no cut-off is given here.

Tests used:
Rattus norvegicus = test: Antihyperglycemic activity against STZ-nicotinamide-induced diabetes in overnight fasted Wistar rat assessed as decrease in glycemia at 100 mg/kg, administered intragastrically after 5 to 7 hrs by glucose oxidase method; type: functional
Procedure, shortened: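 Male Wistar rats (200–250 g) made diabetic by i.p. nicotinamide 110 mg/kg (saline), then 15 min later i.p. streptozotocin 65 mg/kg (citrate pH 4.5), after overnight fast; hyperglycemia confirmed at 72 h. Test compounds 100 mg/kg or glibenclamide 5 mg/kg given orally as 1% Tween 80 suspension, n = 5. Caudal vein glucose (glucose oxidase glucometer) at 0, 1, 3, 5, 7 h; % variation versus 0 h.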

[1] = target: T1, Tyrosine-protein phosphatase non-receptor type 1 (Homo sapiens) (UniProt P18031); test: Inhibition of human recombinant PTP1B expressed in Escherichia coli TB1 assessed as residual activity at 40 uM
T1 sequence (whole entry): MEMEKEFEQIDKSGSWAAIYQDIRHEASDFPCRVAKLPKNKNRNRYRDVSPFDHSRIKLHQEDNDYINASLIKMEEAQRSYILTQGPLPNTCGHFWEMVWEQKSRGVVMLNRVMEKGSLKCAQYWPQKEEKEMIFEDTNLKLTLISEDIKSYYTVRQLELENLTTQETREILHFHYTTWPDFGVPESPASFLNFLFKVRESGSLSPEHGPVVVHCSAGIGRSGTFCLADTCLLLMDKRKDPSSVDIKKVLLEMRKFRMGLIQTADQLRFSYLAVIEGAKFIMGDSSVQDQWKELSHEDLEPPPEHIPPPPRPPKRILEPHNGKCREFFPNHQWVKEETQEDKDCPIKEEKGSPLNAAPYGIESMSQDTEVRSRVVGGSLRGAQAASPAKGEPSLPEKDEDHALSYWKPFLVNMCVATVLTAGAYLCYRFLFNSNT
Procedure, shortened: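 Single-point screen at 37 °C, pH 7.0: compound at 40 µM final (from 20 mM DMSO solution) in buffer with 2 mM pNPP. Reaction started with 0.16 µg human recombinant PTP-1B in 1 ml. p-Nitrophenol read at 400 nm. Residual activity given as % of DMSO control; quadruplicate.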

[2] = target: T2, Tyrosine-protein phosphatase non-receptor type 1 (Homo sapiens, UniProt P18031); test: Inhibition of human recombinant PTP1B expressed in Escherichia coli TB1 assessed as residual activity
T2 sequence (P18031 whole entry): T1 sequence (whole entry)
Procedure, shortened: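 Tagged human PTP-1B produced in E. coli TB1 from pGEX-2T, affinity-purified, thrombin-cleaved, gel-filtered. Run at 37 °C, pH 7.0, in 0.075 M β,β-dimethylglutarate with 1 mM EDTA and 1 mM DTT, substrate 2 mM pNPP (Km). IC50 used varying inhibitor, 10 nM enzyme, KOH stop, p-nitrophenol at 400 nm. Fit of vi/vo versus concentration; quadruplicate.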

[3] = target: T2, Tyrosine-protein phosphatase non-receptor type 1; test: Inhibition of human recombinant PTP1B expressed in Escherichia coli TB1 by double reciprocal plot analysis
Procedure, shortened: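 Initial hydrolysis rates at 37 °C, pH 7.0, across pNPP 0.5–40 mM, with several inhibitor concentrations (e.g. 0, 5, 10, 20, 30 µM). Data analysed as Lineweaver–Burk (1/v vs 1/[S]) plots to assign inhibition type; quadruplicate.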

[4] = target: T1, Tyrosine-protein phosphatase non-receptor type 1 (Homo sapiens); test: Inhibition of human recombinant PTP1B expressed in Escherichia coli TB1-catalyzed hydrolysis of p-nitrophenyl phosphate assessed as decrease in hydrolysis rate preincubated for 30 mins by slow binding assay
Procedure, shortened: (§1)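 Time-course of pNPP hydrolysis by recombinant PTP-1B at several inhibitor concentrations, with p-nitrophenol release followed continuously at 400 nm. Initial rates and curve linearity examined, either without enzyme–inhibitor preincubation or after 30 min preincubation.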

[5] = target: T1, Tyrosine-protein phosphatase non-receptor type 1 (Homo sapiens); test: Inhibition of human recombinant PTP1B expressed in Escherichia coli TB1-catalyzed hydrolysis of p-nitrophenyl phosphate assessed as decrease in hydrolysis rate by slow binding assay; procedure, shortened: as §1
[6] = target: T1, Tyrosine-protein phosphatase non-receptor type 1 (Homo sapiens); test: Reversible inhibition of human recombinant PTP1B expressed in Escherichia coli TB1 assessed as complete recovery of residual enzyme activity at 37 deg C at 100 uM after 1 hr
[7] = target: T1, Tyrosine-protein phosphatase non-receptor type 1 (Homo sapiens); test: Reversible inhibition of human recombinant PTP1B expressed in Escherichia coli TB1 assessed as complete recovery of residual enzyme activity at 4 deg C at 100 uM after 1 hr
[8] = target: T1, Tyrosine-protein phosphatase non-receptor type 1 (Homo sapiens); test: Inhibition of human recombinant PTP1B expressed in Escherichia coli TB1-catalyzed hydrolysis of p-nitrophenyl phosphate assessed as decrease in hydrolysis rate using 25 mM pNPP as substrate
Procedure, shortened: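 Rates at 37 °C, pH 7.0, with 25 mM pNPP (12.5-fold Km), with inhibitor at 2.5, 5.0, 10, 25, 50, 100 and 200 µM. Residual activity measured to test for partial inhibition; quadruplicate.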

COc1ccc(Cl)cc1C(=O)NCCc1ccc(S(=O)(=O)NC(=O)NC2CCCCC2)cc1
Activity (Rattus norvegicus): Active

CC(=O)Nc1ccc(S(=O)(=O)Nc2nc3ccc([N+](=O)[O-])cc3s2)cc1
Activity [1]: inactive

CCOc1ccc2nc(NS(=O)(=O)c3ccc(Cl)cc3)sc2c1
Activity [1]: inactive

Cc1ccc2nc(NS(=O)(=O)c3ccc([N+](=O)[O-])cc3)sc2c1
IC50 [2]: 19.5 µM | Activity (Rattus norvegicus; route intragastric): 27% | Ki [3]: 7.1 µM | Activity [1]: Active | Activity [4]: Active | Activity [5]: Active | Activity [6]: Active | Activity [7]: Active | Activity [8]: Active

O=[N+]([O-])c1ccc(S(=O)(=O)Nc2nc3ccc(Cl)cc3s2)cc1
Activity [1]: inactive

CCOc1ccc2nc(NS(=O)(=O)c3ccc([N+](=O)[O-])cc3)sc2c1
IC50 [2]: 40.9 µM | Ki [3]: 20.4 µM | Activity [1]: Active | Activity [4]: Active | Activity [5]: Active | Activity [6]: Active | Activity [7]: Active | Activity [8]: Active

COc1ccc2nc(NS(=O)(=O)c3ccc([N+](=O)[O-])cc3)sc2c1
Activity [1]: inactive
